ChEMBL document CHEMBL2407056, “3-(Oxazolo[4,5-b]pyridin-2-yl)anilides as a novel class of potent inhibitors for the kinetoplastid Trypanosoma brucei, the causative agent for human African trypanosomiasis” (Eur J Med Chem, 2013)
≈ marks a conversion by molar mass, not a printed value.

Tests used:
[1] = tested on: Trypanosoma brucei brucei; test: Antitrypanosomal activity against Trypanosoma brucei brucei 427 bloodstream form after 48 hrs by Alamar blue assay; type: functional, organism-based; settings: Trypanosoma brucei, 427, 48 h
How it was run: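 Bloodstream parasites in 384-well plates, 24 h preincubation at 37 °C/5% CO2. DMSO dilutions diluted 1:21 in DMEM and added to give final 41.67 to 0.0004 µM; 48 h incubation. 70% Alamar Blue in HMI-9 + 10% FCS added, 2 h at 37 °C then 22 h at room temperature; read at ex 535/em 590 nm.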

[2] = Selectivity index, ratio of IC50 for HEK293 cells to IC50 for Trypanosoma brucei brucei 427 bloodstream form; type: toxicity, cell-based; settings: human, read-out: Ratio IC50
How it was run: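 HEK293 cells (55 µL of 72,727 cells/mL in DMEM + 10% FCS) in 384-well plates, 24 h at 37 °C/5% CO2. Drug diluted 1:21 from DMSO, final 83.34 to 0.0004 µM, 48 h. […] SI relative to T. b. brucei.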

[3] = Intrinsic clearance in human liver microsomes at 1 uM after 60 mins by LC-MS analysis; type: ADME, Microsome; settings: read-out: CLH
How it was run: (§1)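 Compound at 1 µM final (1 in 500 dilution of stock) incubated at 37 °C with human liver microsomes in 0.1 M phosphate buffer pH 7.4, 0.4 mg/mL protein. First-order depletion rate from exponential decay fit used to derive in vitro CLint and half-life; predicted hepatic extraction ratio from scaled CLint with liver blood flow 20.7 mL/min/kg.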

[4] = Kinetic solubility of the compound in phosphate buffer at pH 2 by nephelometry; type: physicochemical; settings: read-out: Kinetic_solubility
[5] = Kinetic solubility of the compound in phosphate buffer at pH 6.5 by nephelometry; type: physicochemical; settings: read-out: Kinetic_solubility
How it was run: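 DMSO stocks spiked into pH 6.5 phosphate buffer or 0.01 M HCl (about pH 2.0), final DMSO 1% (v/v). Solubility range determined by nephelometry.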

[6] = Partition coefficient, log D of the compound at pH 7.4 by HPLC analysis; type: physicochemical; settings: octanol/water
How it was run: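 Chromatographic gradient HPLC: mobile phase 50 mM ammonium acetate pH 7.4 (or ammonium formate pH 3.0) with an acetonitrile gradient of 0–100% over 10 min; UV detection at 220 and 254 nm.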

[7] = Half life in human liver microsomes at 1 uM by LC-MS analysis; type: ADME, Microsome; how it was run: as §1
[8] = tested on: Leishmania donovani; test: Antimicrobial activity against Leishmania donovani amastigote form infected in mouse peritoneal macrophage after 96 hrs by Giemsa staining method; type: functional, organism-based
How it was run: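 Mouse peritoneal macrophages (4×10⁴/well, RPMI 1640 + 10% heat-inactivated FBS) infected after 24 h with 1.2×10⁵ axenic amastigotes; free parasites removed at 4 h, drug dilutions added next day. After 96 h, methanol fixation and 10% Giemsa staining; infected and non-infected macrophages counted, % reduction in parasite burden vs controls, IC50 by linear regression; miltefosine control.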

[9] = tested on: Leishmania donovani; test: Antimicrobial activity against Leishmania donovani MHOM/ET/67/L82 amastigote form after 70 hrs by Alamar blue assay; type: functional, organism-based; settings: MHOM/ET/67/L82, 70 h
How it was run: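 Axenic amastigotes grown at 37 °C in SM medium pH 5.4 with 10% heat-inactivated FBS, 5% CO2; 10⁵ parasites per well exposed to eleven 3-fold dilutions (100 to 0.002 µg/mL) for 70 h. Alamar Blue (resazurin) added for 2–4 h, fluorescence read at ex 536/em 588 nm. IC50 by linear regression from sigmoidal curves; miltefosine control.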

[10] = tested on: Plasmodium falciparum; test: Antimicrobial activity against Plasmodium falciparum NF54 infected in human RBC after 48 hrs by [3H]hypoxanthine incorporation assay; type: functional, organism-based
How it was run: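 Erythrocytic stage, drug-sensitive strain, in hypoxanthine-free RPMI 1640 with HEPES, NaHCO3, neomycin, Albumax, human A+ red cells at 2.5% haematocrit, 0.3% parasitaemia. Eleven 3-fold dilutions from 100 to 0.002 µg/mL; 37 °C, 4% CO2/3% O2/93% N2. ³H-hypoxanthine added at 48 h, further 24 h, then harvested and scintillation-counted. IC50 by linear regression; chloroquine control.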

[11] = tested on: L6; test: Cytotoxicity against rat L6 cells after 70 hrs by Alamar blue assay; type: cell-based; settings: L6, 70 h
How it was run: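 4000 L-6 cells per well in RPMI 1640 with L-glutamine and 10% FBS. Eleven 3-fold dilutions from 100 to 0.002 µg/mL for 70 h; Alamar Blue 2 h, fluorescence at ex 536/em 588 nm. IC50 by linear regression from sigmoidal curves; podophyllotoxin control.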

[12] = tested on: Trypanosoma cruzi; test: Antitrypanosomal activity against Trypanosoma cruzi Tulahuen C2C4 amastigotes infected in rat L6 cells after 96 hrs by beta-galactosidase reporter gene assay; type: functional, organism-based; settings: Tulahuen C2C4, L6, 96 h
How it was run: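 L-6 cells (2000/well, RPMI 1640 + 10% FBS, 2 mM L-glutamine) infected after 24 h with 5000 LacZ-expressing trypomastigotes. At 48 h the medium was replaced with eleven 3-fold drug dilutions (100 to 0.002 µg/mL). After 96 h, CPRG/Nonidet substrate added, colour read at 540 nm after 2–6 h. IC50 by linear regression from sigmoidal curves; benznidazole control.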

[13] = tested on: Trypanosoma brucei rhodesiense; test: Antitrypanosomal activity against Trypanosoma brucei rhodesiense STIB 900 bloodstream form after 70 hrs by Alamar blue assay; type: functional, organism-based; settings: STIB 900, 70 h
How it was run: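 Bloodstream forms (4×10³/well) in MEM with 25 mM HEPES, extra glucose, non-essential amino acids, 0.2 mM 2-mercaptoethanol, 1 mM pyruvate and 15% heat-inactivated horse serum. Eleven 3-fold dilutions from 100 to 0.002 µg/mL, 70 h at 37 °C/5% CO2; Alamar Blue 2 h, fluorescence at ex 536/em 588 nm; IC50 by linear regression; melarsoprol control. SI relative to L6 cells.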

Row | SMILES | IC50 [1] [µM] | selectivity ratio [2] | also measured
1 | O=C(Nc1cccc(-c2nc3ncccc3o2)c1)c1cscn1 | 1.3 | 63 | 
2 | O=C(Nc1ccc(Cl)c(-c2nc3ncccc3o2)c1)c1ccccn1 | 5.7 | 15 | 
3 | Cc1ccc(NC(=O)c2cscn2)cc1-c1nc2ncccc2o1 | 2.6 | 32 | 
4 | Cc1ccoc1C(=O)Nc1cccc(-c2nc3ncccc3o2)c1 | 0.17 | 115 | microsomal CLint at 1 µM [3]: 181 µL/min/mg; solubility kinetic [4]: 6.3 µg/mL (≈ 19.7 µM); solubility kinetic [5]: 3.1 µg/mL (≈ 9.71 µM); logD [6]: 2.9; half-life at 1 µM [7]: 10 min
5 | O=C(Nc1cccc(-c2nc3ncccc3o2)c1F)c1ccco1 | > 10 |  | 
6 | COc1ccc(-c2cnc3nc(-c4cccc(NC(=O)c5ccco5)c4)oc3c2)cc1 | 0.63 | 130 | 
7 | O=C(Nc1cc(-c2nc3ncccc3o2)ccc1Cl)c1ccco1 | > 10 |  | 
8 | O=C(Nc1ccc(Cl)c(-c2nc3ncccc3o2)c1)c1ccno1 | 3.2 |  | 
9 | O=C(Nc1ccc(F)c(-c2nc3ncccc3o2)c1)c1cnco1 | 2 | 43 | microsomal CLint at 1 µM [3]: 14 µL/min/mg; solubility kinetic [4]: 6.3 µg/mL (≈ 19.4 µM); solubility kinetic [5]: 6.3 µg/mL (≈ 19.4 µM); logD [6]: 1.7; half-life at 1 µM [7]: 124 min
10 | O=C(Nc1ccc(Cl)c(-c2nc3ncccc3o2)c1)c1c[nH]cn1 | > 10 |  | 
11 | Cc1ccoc1C(=O)Nc1ccc(F)c(-c2nc3ncccc3o2)c1 | 0.1 | 840 | microsomal CLint at 1 µM [3]: 202 µL/min/mg; solubility kinetic [4]: 1.6 µg/mL (≈ 4.74 µM); solubility kinetic [5]: 1.6 µg/mL (≈ 4.74 µM); logD [6]: 2.9; half-life at 1 µM [7]: 9 min
12 | CCCCCCCCCCCCCCCCOP(=O)([O-])OCC[N+](C)(C)C [MILTEFOSINE] |  |  | EC50 [8]: 1.67 µM; EC50 [9]: 0.49 µM
13 | O=C(Nc1ccc(F)c(-c2nc3ncccc3o2)c1)c1ccco1 | 0.29 | 290 | 
14 | COc1ccccc1C(=O)Nc1ccc(Cl)c(-c2nc3ncccc3o2)c1 | > 10 |  | 
15 | O=C(Nc1cccc(-c2nc3ncccc3o2)c1Cl)c1ccco1 | > 10 |  | 
16 | O=C(Nc1ccc(Cl)c(-c2nc3ncccc3o2)c1)c1ccncc1 | 3.4 |  | 
17 | O=C(Nc1ccc(Cl)c(-c2nc3ncccc3o2)c1)c1cnco1 | 1.5 | > 45 | 
18 | CCN(CC)CCCC(C)Nc1ccnc2cc(Cl)ccc12 (stereo unspecified) [CHLOROQUINE] |  |  | EC50 [10]: 0.006 µM
19 | O=C(Nc1ccc(F)c(-c2nc3ncccc3o2)c1)c1cscn1 | 0.76 | 110 | microsomal CLint at 1 µM [3]: 48 µL/min/mg; solubility kinetic [4]: 3.1 µg/mL (≈ 9.11 µM); solubility kinetic [5]: 3.1 µg/mL (≈ 9.11 µM); logD [6]: 2.3; half-life at 1 µM [7]: 36 min
20 | Cc1ccoc1C(=O)Nc1ccc(Cl)c(-c2nc3ncccc3o2)c1 | 0.65 | > 130 | 
21 | O=C(Nc1cccc(-c2nc3ncccc3o2)c1)c1ccco1 | 0.34 | > 245 | 
22 | O=C(Nc1cncc(-c2nc3ncccc3o2)c1)c1ccco1 | > 10 |  | 
23 | O=C(Nc1ccc(Cl)c(-c2nc3ncccc3o2)c1)c1cc2ccccc2o1 | > 10 |  | 
24 | Cc1ccc(NC(=O)c2cnco2)cc1-c1nc2ncccc2o1 | > 10 |  | 
25 | COc1cc([C@@H]2c3cc4c(cc3[C@H](O)[C@H]3COC(=O)[C@H]23)OCO4)cc(OC)c1OC [PODOFILOX] |  |  | EC50 [11]: 0.017 µM
26 | COc1cccc(C(=O)Nc2ccc(Cl)c(-c3nc4ncccc4o3)c2)c1 | > 10 |  | 

Row | SMILES | IC50 [1] [µM] | selectivity ratio [2] | also measured
27 | O=C(Nc1ccc(Cl)c(-c2nc3ncccc3o2)c1)c1cccnc1 | > 10 |  | 
28 | O=C(Cn1ccnc1[N+](=O)[O-])NCc1ccccc1 [BENZNIDAZOLE] |  |  | EC50 [12]: 1.46 µM
29 | O=C(Nc1cccc(-c2nc3ncccc3o2)c1)c1cnco1 | 2.9 | 29 | 
30 | O=C(Nc1cc(-c2nc3ncccc3o2)ccn1)c1ccco1 | > 10 |  | 
31 | O=C(Nc1cc(F)cc(-c2nc3ncccc3o2)c1)c1ccco1 | > 10 |  | 
32 | COCC(=O)Nc1ccc(Cl)c(-c2nc3ncccc3o2)c1 | > 10 |  | 
33 | Cc1ccc(NC(=O)c2ccoc2)cc1-c1nc2ncccc2o1 | 0.31 | 103 | microsomal CLint at 1 µM [3]: 176 µL/min/mg; solubility kinetic [4]: 12.5 µg/mL (≈ 39.1 µM); solubility kinetic [5]: 6.3 µg/mL (≈ 19.7 µM); logD [6]: 2.7; half-life at 1 µM [7]: 10 min
34 | O=C(Nc1ccc(F)c(-c2nc3ncccc3o2)c1)c1ccoc1 | 0.12 | 680 | microsomal CLint at 1 µM [3]: 154 µL/min/mg; solubility kinetic [4]: 12.5 µg/mL (≈ 38.7 µM); solubility kinetic [5]: 6.3 µg/mL (≈ 19.5 µM); logD [6]: 2.4; half-life at 1 µM [7]: 11 min
35 | O=C(Nc1ccc(Cl)c(-c2nc3ncccc3o2)c1)c1cc[nH]n1 | > 10 |  | 
36 | Cc1ccc(NC(=O)c2occc2C)cc1-c1nc2ncccc2o1 | 0.57 | 145 | microsomal CLint at 1 µM [3]: 228 µL/min/mg; solubility kinetic [4]: 1.6 µg/mL (≈ 4.8 µM); solubility kinetic [5]: < 1.6 µg/mL; logD [6]: 3.3; half-life at 1 µM [7]: 8 min
37 | O=C(Nc1cccc(-c2nc3ncc(-c4ccc(Cl)cc4)cc3o2)c1)c1ccco1 | 0.55 | 150 | 
38 | O=C(Nc1ccc(Cl)c(-c2nc3ncccc3o2)c1)c1ccccc1 | 1.5 | 54 | IC50 [12]: 2.9 µM; IC50 [11]: 51 µM; IC50 [8]: 37 µM; IC50 [9]: 6.1 µM; IC50 [10]: 6.9 µM; IC50 [13]: 4.2 µM
39 | Cc1ccc(NC(=O)c2ccco2)cc1-c1nc2ncccc2o1 | 0.94 | > 88 | 
40 | Cc1c(NC(=O)c2ccco2)cccc1-c1nc2ncccc2o1 | > 10 |  | 
41 | CN(C(=O)c1ccoc1)c1ccc(Cl)c(-c2nc3ncccc3o2)c1 | > 10 |  | 
42 | O=C(Nc1cccc(-c2nc3ncccc3[nH]2)c1)c1ccoc1 | 1 | 39 | 
43 | COc1ccc(-c2nc3ncccc3o2)cc1NC(=O)c1ccco1 | 1.1 | 74 | 
44 | O=C(Nc1cccc(-c2nc3ncccc3[nH]2)c1)c1ccco1 | 0.78 | 54 | 
45 | Cc1ccc(-c2nc3ncccc3o2)cc1NC(=O)c1ccco1 | 6.2 | 13 | 
46 | O=C(Nc1cccc(-c2nc3ncc(-c4ccccc4)cc3o2)c1)c1ccco1 | 0.12 | 84 | 
47 | O=C(Nc1ccc(Cl)c(-c2nc3ncccc3o2)c1)c1cscn1 | 1.8 | 39 | IC50 [12]: 2.3 µM; IC50 [11]: 235 µM; IC50 [8]: > 84 µM; IC50 [9]: 4.8 µM; IC50 [10]: 7.7 µM; IC50 [13]: 1.1 µM
48 | CN(C(=O)c1ccccc1)c1ccc(Cl)c(-c2nc3ncccc3o2)c1 | > 10 |  | 
49 | O=C(Nc1ccc(Cl)c(-c2nc3ccccc3o2)c1)c1ccco1 | > 10 |  | 
50 | O=C(Nc1cc(-c2nc3ncccc3o2)ccc1F)c1ccco1 | 6.3 | 13 | 
51 | O=C(Nc1cccc(-c2nc3ncccc3o2)c1)c1ccoc1 | 0.6 | 89 | 
